Tests used:
EJ [1] = assay: Antiproliferative activity against human EJ138 cells deficit in CYPs assessed as inhibition of cell growth after 96 hrs by MTT assay; assay type: functional, cell-based
Procedure, shortened: (§1)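 Cells kept as monolayers at 37 °C in 5% CO2: EJ-138 and RT112 in RPMI 1640 with 10% FBS, sodium pyruvate and 2 mM L-glutamine; CHO and CHO-1A1 in DMEM. Compounds were taken from DMSO stocks into medium over 0.001–100 μM, with final DMSO ≤0.1%. Exposure lasted 96 h, then MTT read-out. IC50 values are mean ± SD of at least three independent assays.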

RT-112 = assay: Antiproliferative activity against human RT112 cells proficient in CYP1A1 assessed as inhibition of cell growth after 96 hrs by MTT assay; assay type: functional, cell-based; settings: RT-112, 96 h; procedure, shortened: as §1
CHO [2] = assay: Antiproliferative activity against wild type chinese hamster CHO cells deficit in CYPs assessed as inhibition of cell growth after 96 hrs by MTT assay; assay type: functional, cell-based; settings: Cricetulus griseus; procedure, shortened: as §1
CHO [3] = assay: Antiproliferative activity against chinese hamster CHO cells transfected with CYP1A1 assessed as inhibition of cell growth after 96 hrs by MTT assay; assay type: functional, cell-based; settings: Cricetulus griseus; procedure, shortened: as §1
EJ [4] = assay: Antiproliferative activity against human EJ138 cells assessed as inhibition of cell growth preincubated for 1 hr with CYP null bactosomes measured after 96 hrs by MTT assay; assay type: functional, cell-based
Procedure, shortened: (§2)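 Compound (50 μM) incubated 1 h at 37 °C with 20 pmol CYP bactosomes (CYP null, 1A1, 1A2, 1B1 or 3A4) in 2 mM NADPH, 1 mM MgCl₂, Tris-HCl pH 7.4. Metabolites were extracted with acetonitrile, centrifuged, and the supernatant dried and taken up in DMSO. EJ138 cells were exposed 96 h and growth read by MTT assay.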

EJ [5] = assay: Antiproliferative activity against human EJ138 cells assessed as inhibition of cell growth preincubated for 1 hr with human CYP1A1 expressing bactosomes measured after 96 hrs by MTT assay; assay type: functional, cell-based; procedure, shortened: as §2
EJ [6] = assay: Antiproliferative activity against human EJ138 cells assessed as inhibition of cell growth preincubated for 1 hr with human CYP1A2 expressing bactosomes measured after 96 hrs by MTT assay; assay type: functional, cell-based; procedure, shortened: as §2
EJ [7] = assay: Antiproliferative activity against human EJ138 cells assessed as inhibition of cell growth preincubated for 1 hr with human CYP1B1 expressing bactosomes measured after 96 hrs by MTT assay; assay type: functional, cell-based; procedure, shortened: as §2
EJ [8] = assay: Antiproliferative activity against human EJ138 cells assessed as inhibition of cell growth preincubated for 1 hr with human CYP3A4 expressing bactosomes measured after 96 hrs by MTT assay; assay type: functional, cell-based; procedure, shortened: as §2
[9] = Drug metabolism in Wistar rat liver microsomes assessed as CYP-mediated metabolite M16 formation at 0.5 to 23.5 uM prewarmed for 5 mins followed by NADPH addition and measured after 30 mins by HPLC-fluorescence detector analysis; assay type: ADME; settings: 35 min, dose 0.5-23.5 µM
Cytochrome P450 [10] = assay: Drug metabolism in human liver microsomes assessed as CYP-mediated metabolite M16 formation at 0.5 to 23.5 uM prewarmed for 5 mins followed by NADPH addition and measured after 30 mins by HPLC-fluorescence detector analysis; assay type: ADME; settings: 35 min, dose 0.5-23.5 µM
EJ [11] = assay: Potentiation factor, ratio of IC50 for antiproliferative activity against human EJ138 cells preincubated for 1 hr with CYP null bactosomes to IC50 for antiproliferative activity against human EJ138 cells preincubated for 1 hr with human CYP1A1 expressing bactosomes; assay type: functional
Procedure, shortened: (§3)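 Potentiation factor = IC₅₀ in EJ138 given control (CYP null) bactosome extract ÷ IC₅₀ with the named CYP isoform extract. Extracts came from 1 h, 37 °C incubations of 50 μM compound with 20 pmol bactosomes plus 2 mM NADPH, 1 mM MgCl₂, Tris-HCl pH 7.4. Cells were exposed 96 h and read by MTT.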

EJ [12] = assay: Potentiation factor, ratio of IC50 for antiproliferative activity against human EJ138 cells preincubated for 1 hr with CYP null bactosomes to IC50 for antiproliferative activity against human EJ138 cells preincubated for 1 hr with human CYP1A2 expressing bactosomes; assay type: functional; procedure, shortened: as §3
EJ [13] = assay: Potentiation factor, ratio of IC50 for antiproliferative activity against human EJ138 cells preincubated for 1 hr with CYP null bactosomes to IC50 for antiproliferative activity against human EJ138 cells preincubated for 1 hr with human CYP1B1 expressing bactosomes; assay type: functional; procedure, shortened: as §3
EJ [14] = assay: Potentiation factor, ratio of IC50 for antiproliferative activity against human EJ138 cells preincubated for 1 hr with CYP null bactosomes to IC50 for antiproliferative activity against human EJ138 cells preincubated for 1 hr with human CYP3A4 expressing bactosomes; assay type: functional; procedure, shortened: as §3
Cytochrome P450 1A1 [15] = molecular target: T1, Cytochrome P450 1A1 (Homo sapiens, UniProt P04798); assay: Drug metabolism assessed as human CYP1A1 expressed in bactosomes assessed as metabolite M2 with m/z 357.1 formation measured after 1 hr by LC-MS analysis; assay type: ADME; settings: recombinant enzyme
T1 sequence (P04798 whole entry): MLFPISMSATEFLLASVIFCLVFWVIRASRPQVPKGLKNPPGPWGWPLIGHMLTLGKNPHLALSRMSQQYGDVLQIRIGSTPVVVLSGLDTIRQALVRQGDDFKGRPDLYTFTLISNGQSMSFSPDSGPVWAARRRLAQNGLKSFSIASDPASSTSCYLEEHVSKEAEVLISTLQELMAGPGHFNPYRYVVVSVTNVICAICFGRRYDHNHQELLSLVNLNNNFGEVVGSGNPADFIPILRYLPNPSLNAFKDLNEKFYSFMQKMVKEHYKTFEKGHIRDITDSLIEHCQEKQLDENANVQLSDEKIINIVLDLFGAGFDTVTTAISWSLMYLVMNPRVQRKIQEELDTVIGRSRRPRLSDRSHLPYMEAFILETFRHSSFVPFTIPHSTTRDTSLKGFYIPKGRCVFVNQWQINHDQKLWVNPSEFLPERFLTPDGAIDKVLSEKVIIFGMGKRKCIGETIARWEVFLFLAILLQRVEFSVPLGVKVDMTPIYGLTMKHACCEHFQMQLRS

Cytochrome P450 1A1 [16] = molecular target: T1, Cytochrome P450 1A1; assay: Drug metabolism assessed as human CYP1A1 expressed in bactosomes assessed as metabolite M3 with m/z 339.1 formation measured after 1 hr by LC-MS analysis; assay type: ADME; settings: recombinant enzyme
Cytochrome P450 1A1 [17] = molecular target: T1, Cytochrome P450 1A1; assay: Drug metabolism assessed as human CYP1A1 expressed in bactosomes assessed as (3-(chloromethyl)-6-hydroxyindolin-1-yl)(5-methoxy-1H-indol-2-yl)methanone formation measured after 1 hr by LC-MS analysis; assay type: ADME; settings: recombinant enzyme
Cytochrome P450 1A2 = molecular target: T2, Cytochrome P450 1A2 (Homo sapiens, UniProt P05177); assay: Drug metabolism assessed as human CYP1A2 expressed in bactosomes assessed as (3-(chloromethyl)-6-hydroxyindolin-1-yl)(5-methoxy-1H-indol-2-yl)methanone formation measured after 1 hr by LC-MS analysis; assay type: ADME; settings: recombinant enzyme
T2 sequence (P05177 whole entry): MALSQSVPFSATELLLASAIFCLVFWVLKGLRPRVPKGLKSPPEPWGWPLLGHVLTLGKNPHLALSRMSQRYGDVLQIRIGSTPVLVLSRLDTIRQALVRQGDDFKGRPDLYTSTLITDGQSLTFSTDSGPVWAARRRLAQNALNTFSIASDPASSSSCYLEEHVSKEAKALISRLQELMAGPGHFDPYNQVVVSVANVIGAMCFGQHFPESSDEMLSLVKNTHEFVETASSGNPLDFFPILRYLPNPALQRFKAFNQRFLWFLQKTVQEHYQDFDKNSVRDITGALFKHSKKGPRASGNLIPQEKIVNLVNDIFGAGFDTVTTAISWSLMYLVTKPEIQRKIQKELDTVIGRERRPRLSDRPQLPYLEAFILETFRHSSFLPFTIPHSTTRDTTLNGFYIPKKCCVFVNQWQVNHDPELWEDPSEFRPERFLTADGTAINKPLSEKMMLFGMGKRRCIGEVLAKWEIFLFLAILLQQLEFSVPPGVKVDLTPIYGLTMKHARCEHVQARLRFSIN

Cytochrome P450 1A1 [18] = molecular target: T1, Cytochrome P450 1A1; assay: Drug metabolism assessed as recombinant human CYP1A1-mediated metabolite M2 with m/z 357.1 formation at 50 uM incubated for 1 hr in presence of reconstituted protein system by LC-MS analysis; assay type: ADME; settings: recombinant enzyme
Procedure, shortened: (§4)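 Substrate (50 μM) incubated at 37 °C with human recombinant CYP1A1 in a reconstituted system: NADPH cytochrome P450 reductase, freshly prepared DLPC (240 μM), 100 mM potassium phosphate pH 7.4. Reaction was started with NADPH (1 mM final) and aliquots quenched into dichloromethane over 60 min. Metabolites were profiled by HPLC with photodiode array and ESI⁺ quadrupole MS.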

Cytochrome P450 1A1 [19] = molecular target: T1, Cytochrome P450 1A1; assay: Drug metabolism assessed as recombinant human CYP1A1-mediated metabolite M3 with m/z 339.1 formation at 50 uM incubated for 1 hr in presence of reconstituted protein system by LC-MS analysis; assay type: ADME; settings: recombinant enzyme; procedure, shortened: as §4
Cytochrome P450 1A1 [20] = molecular target: T1, Cytochrome P450 1A1; assay: Drug metabolism assessed as recombinant human CYP1A1-mediated metabolite M4 with m/z 327.1 formation at 50 uM incubated for 1 hr in presence of reconstituted protein system by LC-MS analysis; assay type: ADME; settings: recombinant enzyme; procedure, shortened: as §4
Cytochrome P450 1A1 [21] = molecular target: T1, Cytochrome P450 1A1; assay: Drug metabolism assessed as recombinant human CYP1A1-mediated metabolite M5 with m/z 355.1 formation at 50 uM incubated for 1 hr in presence of reconstituted protein system by LC-MS analysis; assay type: ADME; settings: recombinant enzyme; procedure, shortened: as §4
Cytochrome P450 1A1 [22] = molecular target: T1, Cytochrome P450 1A1; assay: Drug metabolism assessed as recombinant human CYP1A1-mediated metabolite M6 with m/z 373.1 formation at 50 uM incubated for 1 hr in presence of reconstituted protein system by LC-MS analysis; assay type: ADME; settings: recombinant enzyme; procedure, shortened: as §4
[23] = Drug metabolism in Wistar rat liver microsomes assessed as CYP-mediated metabolite M22 formation at 0.5 to 23.5 uM prewarmed for 5 mins followed by NADPH addition and measured after 30 mins by HPLC-fluorescence detector analysis; assay type: ADME; settings: 35 min, dose 0.5-23.5 µM
[24] = Drug metabolism in Wistar rat liver microsomes assessed as CYP-mediated metabolite M23 formation at 0.5 to 23.5 uM prewarmed for 5 mins followed by NADPH addition and measured after 30 mins by HPLC-fluorescence detector analysis; assay type: ADME; settings: 35 min, dose 0.5-23.5 µM
Cytochrome P450 [25] = assay: Drug metabolism in human liver microsomes assessed as CYP-mediated metabolite M22 formation at 0.5 to 23.5 uM prewarmed for 5 mins followed by NADPH addition and measured after 30 mins by HPLC-fluorescence detector analysis; assay type: ADME; settings: 35 min, dose 0.5-23.5 µM
Cytochrome P450 [26] = assay: Drug metabolism in human liver microsomes assessed as CYP-mediated metabolite M23 formation at 0.5 to 23.5 uM prewarmed for 5 mins followed by NADPH addition and measured after 30 mins by HPLC-fluorescence detector analysis; assay type: ADME; settings: 35 min, dose 0.5-23.5 µM
[27] = Selectivity ratio of IC50 for antiproliferative activity against wild type chinese hamster CHO cells deficit in CYPs to IC50 for antiproliferative activity against chinese hamster CHO cells transfected with CYP1A1 by MTT assay; assay type: functional, Cricetulus griseus
Procedure, shortened: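 CHO wild-type and CYP1A1-transfected CHO cells were grown in DMEM at 37 °C, 5% CO₂. Compounds from DMSO stocks were tested at 0.001–100 μM, final DMSO ≤0.1%, for 96 h, then MTT. Ratio = CHOwt IC₅₀ / CHO1A1 IC₅₀; IC₅₀ values are mean ± SD of at least three independent assays.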

Q: Which results are given for `CC(C)(C)OC(=O)N1CC(CCl)c2ccc(O)cc21` (stereo not drawn)?
A: IC50 (EJ [1]): 8.1 µM; IC50 (RT-112): 11.1 µM; IC50 (CHO [2]): 7.3 µM; IC50 (CHO [3]): 6.5 µM

Q: For `COc1ccc2[nH]c(C(=O)N3CC(CCl)c4ccccc43)cc2c1` (stereo not drawn), which IC50 (EJ [1]) is on record?
A: 15 µM

Q: What about the IC50 (RT-112) of the same molecule?
A: 8.04 µM

Q: And the IC50 (CHO [2])?
A: 11.4 µM

Q: And the IC50 (CHO [3])?
A: 1.2 µM

Q: What about the IC50 (EJ [4]) of the same molecule?
A: 17.2 µM

Q: And the IC50 (EJ [5])?
A: 2500 nM

Q: And the IC50 (EJ [6])?
A: 1900 nM

Q: And the IC50 (EJ [7])?
A: 13.5 µM

Q: What about the IC50 (EJ [8]) of the same molecule?
A: 19.8 µM

Q: What about the Drug metabolism [9] of the same molecule?
A: Metabolite_Detected

Q: What about the Drug metabolism (Cytochrome P450 [10]) of the same molecule?
A: Metabolite_Detected

Q: What about the “Ratio IC50” value (EJ [11]) of the same molecule?
A: 6.9

Q: And the “Ratio IC50” value (EJ [12])?
A: 9.1

Q: And the “Ratio IC50” value (EJ [13])?
A: 1.3

Q: And the “Ratio IC50” value (EJ [14])?
A: 0.9

Q: And the Drug metabolism (Cytochrome P450 1A1 [15])?
A: Metabolite_Detected

Q: What about the Drug metabolism (Cytochrome P450 1A1 [16]) of the same molecule?
A: Metabolite_Detected

Q: And the Drug metabolism (Cytochrome P450 1A1 [17])?
A: Metabolite_Notdetected

Q: And the Drug metabolism (Cytochrome P450 1A2)?
A: Metabolite_Notdetected

Q: And the Drug metabolism (Cytochrome P450 1A1 [18])?
A: Metabolite_Detected

Q: What about the Drug metabolism (Cytochrome P450 1A1 [19]) of the same molecule?
A: Metabolite_Detected

Q: What about the Drug metabolism (Cytochrome P450 1A1 [20]) of the same molecule?
A: Metabolite_Detected

Q: And the Drug metabolism (Cytochrome P450 1A1 [21])?
A: Metabolite_Detected

Q: And the Drug metabolism (Cytochrome P450 1A1 [22])?
A: Metabolite_Detected

Q: And the Drug metabolism [23]?
A: Metabolite_Detected

Q: What about the Drug metabolism [24] of the same molecule?
A: Metabolite_Detected

Q: What about the Drug metabolism (Cytochrome P450 [25]) of the same molecule?
A: Metabolite_Detected

Q: What about the Drug metabolism (Cytochrome P450 [26]) of the same molecule?
A: Metabolite_Detected

Q: And the “Ratio IC50” value [27]?
A: 10

Source: ChEMBL document CHEMBL4819117, “Probing cytochrome P450 (CYP) bioactivation with chloromethylindoline bioprecursors derived from the duocarmycin family of compounds” (Bioorg Med Chem, 2021)
